Laboratory results published in ChEMBL document CHEMBL1137992, “Long hydrocarbon chain keto diols and diacids that favorably alter lipid disorders in vivo” (J Med Chem, 2004).

Test system: not listed separately
Experiment: Concentration required for inhibition of lipid synthesis in primary cultures of rat hepatocytes
Type: functional, cell-based
Conditions: Hepatocyte
Outline: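 Primary hepatocytes from male Sprague-Dawley rats (Seglen isolation), plated at 1.5×10^5 cells/cm² on collagen in serum-containing DMEM, switched to serum-free medium after 4 h, grown overnight to monolayers. Cells incubated 4 h with 0.25 μCi [1-14C]acetate/well (1 Ci/mol final) plus 0, 1, 3, 10, 30, 100 or 300 μM compound. Lipids extracted into scintillant and counted; IC50 taken from lipid synthesis rates.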

| SMILES | IC50 |
| --- | --- |
| CC(C)(CO)CCCCC(=O)CCCCC(C)(C)CO | 4 µM |

Test system: Rattus norvegicus
Experiment: Amount of non-HDL-cholesterol in obese Zucker rats at pre-treatment at a dose of 30 mg/kg/day
Type: functional
Conditions: not given
Outline: (§1)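 Female obese Zucker fatty rats [Crl:(Zuc)-faBR], 10–12 weeks old (400–500 g), on chow. Compound in 20% EtOH/80% PEG-200 (v/v) given by daily oral gavage. After a 6-h fast, serum was taken before dosing and at 7 days (orbital plexus), and at 14 days (cardiac puncture). Lipoprotein cholesterol came from Superose 6HR gel-filtration profiles × serum total cholesterol. Mean ± SEM.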

| SMILES | Activity |
| --- | --- |
| CC(C)(CO)CCCCC(=O)CCCCC(C)(C)CO | 30 mg/dL |

Test system: Rattus norvegicus
Experiment: Percent decrease in nonesterified fatty acids in obese Zucker rats after 1 week of treatment at a dose of 100 mg/kg/day
Type: functional
Set-up: scale not given: the % may be the effect or the level left
Conditions: not given
Outline: (§2)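 Female Zucker fatty rats [Crl:(Zuc)-faBR], 10–12 weeks, 400–500 g, acclimated 7 days on chow. Compound or vehicle (20% EtOH/80% PEG-200) given by daily oral gavage for 2 weeks, 0–100 mg/kg/day. After a 6 h fast, blood was taken before dosing, at 1 wk and at 2 wk. Serum lipids, NEFA and insulin (ELISA) were measured; glucose by glucometer. HDL/non-HDL-C came from Superose 6 gel-filtration profiles. Values are % change from pretreatment, mean ± SEM.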

| SMILES | Activity |
| --- | --- |
| CC(C)(CO)CCCCC(=O)CCCCC(C)(C)CO | -30% |

Test system: Rattus norvegicus
Experiment: Amount of insulin in obese Zucker rats after 2 weeks of treatment at a dose of 100 mg/kg/day
Type: functional
Conditions: not given
Outline: (§3)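 Female obese Zucker rats [Crl:(Zuc)-faBR], 400–500 g, given daily oral gavage in 20% EtOH/80% PEG-200 for up to 14 days. After a 6-h fast, serum was collected pretreatment and at day 7 (orbital bleed) and day 14 (cardiac puncture) and stored at -80 °C. Insulin was measured by ELISA. Values are mean ± SEM.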

| SMILES | Activity |
| --- | --- |
| CC(C)(CO)CCCCC(=O)CCCCC(C)(C)CO | 11 ng/mL |

Test system: Rattus norvegicus
Experiment: Amount of non-HDL-cholesterol in obese Zucker rats at pre-treatment at a dose of 0 mg/kg/day
Type: functional
Conditions: not given
Outline: as §1

| SMILES | Activity |
| --- | --- |
| CC(C)(CO)CCCCC(=O)CCCCC(C)(C)CO | 25 mg/dL |

Test system: Rattus norvegicus
Experiment: Amount of insulin in obese Zucker rats at pre-treatment at a dose of 0 mg/kg/day
Type: functional
Conditions: not given
Outline: as §3

| SMILES | Activity |
| --- | --- |
| CC(C)(CO)CCCCC(=O)CCCCC(C)(C)CO | 9.1 ng/mL |

Test system: Rattus norvegicus
Experiment: Amount of insulin in obese Zucker rats at pre-treatment at a dose of 100 mg/kg/day
Type: functional
Conditions: not given
Outline: as §3

| SMILES | Activity |
| --- | --- |
| CC(C)(CO)CCCCC(=O)CCCCC(C)(C)CO | 9.6 ng/mL |

Test system: Rattus norvegicus
Experiment: Amount of triglycerides in obese Zucker rats at pre-treatment at a dose of 0 mg/kg/day
Type: functional
Conditions: not given
Outline: (§4)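 Female Zucker fatty rats [Crl:(Zuc)-faBR], 10–12 weeks old (400–500 g), dosed once daily by oral gavage in 20% EtOH/80% PEG-200 for up to 14 days. After a 6-h fast, serum was taken pre-dose, at day 7 (orbital venous plexus, O2/CO2 anaesthesia) and at day 14 (cardiac puncture), stored at −80 °C, and assayed on a Hitachi 912 automatic analyzer. Mean ± SEM.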

| SMILES | Activity |
| --- | --- |
| CC(C)(CO)CCCCC(=O)CCCCC(C)(C)CO | 933 mg/dL |

Test system: Rattus norvegicus
Experiment: Amount of triglycerides in obese Zucker rats after 1 week of treatment at a dose of 0 mg/kg/day
Type: functional
Conditions: not given
Outline: as §4

| SMILES | Activity |
| --- | --- |
| CC(C)(CO)CCCCC(=O)CCCCC(C)(C)CO | 1114 mg/dL |

Test system: Rattus norvegicus
Experiment: Amount of triglycerides in obese Zucker rats after 1 week of treatment at a dose of 10 mg/kg/day
Type: functional
Conditions: not given
Outline: as §4

| SMILES | Activity |
| --- | --- |
| CC(C)(CO)CCCCC(=O)CCCCC(C)(C)CO | 602 mg/dL |

Test system: Rattus norvegicus
Experiment: Amount of triglycerides in obese Zucker rats after 1 week of treatment at a dose of 30 mg/kg/day
Type: functional
Conditions: not given
Outline: as §4

| SMILES | Activity |
| --- | --- |
| CC(C)(CO)CCCCC(=O)CCCCC(C)(C)CO | 726 mg/dL |

Test system: Rattus norvegicus
Experiment: Amount of HDL-cholesterol in obese Zucker rats after 1 week of treatment at a dose of 100 mg/kg/day
Type: functional
Conditions: not given
Outline: (§5)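 Female Zucker fatty rats [Crl:(Zuc)-faBR], 10–12 weeks old (400–500 g), dosed once daily by oral gavage in 20% EtOH/80% PEG-200 (dose volume 0.25% of body weight). Rats were fasted 6 h and bled before dosing and at day 7 (orbital plexus), and at day 14 (cardiac puncture). Serum cholesterol fractions came from Superose 6 gel-filtration lipoprotein profiles (% peak area × serum total cholesterol). Values are mean ± SEM.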

| SMILES | Activity |
| --- | --- |
| CC(C)(CO)CCCCC(=O)CCCCC(C)(C)CO | 78 mg/dL |

Test system: Rattus norvegicus
Experiment: Amount of HDL-cholesterol in obese Zucker rats after 2 weeks of treatment at a dose of 30 mg/kg/day
Type: functional
Conditions: not given
Outline: as §5

| SMILES | Activity |
| --- | --- |
| CC(C)(CO)CCCCC(=O)CCCCC(C)(C)CO | 61 mg/dL |

Test system: Rattus norvegicus
Experiment: Amount of HDL-cholesterol in obese Zucker rats after 2 weeks of treatment at a dose of 3 mg/kg/day
Type: functional
Conditions: not given
Outline: as §5

| SMILES | Activity |
| --- | --- |
| CC(C)(CO)CCCCC(=O)CCCCC(C)(C)CO | 39 mg/dL |

Test system: Rattus norvegicus
Experiment: Amount of nonesterified fatty acids in obese Zucker rats at pre-treatment at a dose of 0 mg/kg/day
Type: functional
Conditions: not given
Outline: as §4

| SMILES | Activity |
| --- | --- |
| CC(C)(CO)CCCCC(=O)CCCCC(C)(C)CO | 1.2 mg/dL |

Test system: Rattus norvegicus
Experiment: Amount of non-HDL-cholesterol in obese Zucker rats after 1 week of treatment at a dose of 10 mg/kg/day
Type: functional
Conditions: not given
Outline: as §5

| SMILES | Activity |
| --- | --- |
| CC(C)(CO)CCCCC(=O)CCCCC(C)(C)CO | 21 mg/dL |

Test system: Rattus norvegicus
Experiment: Amount of non-HDL-cholesterol in obese Zucker rats after 2 weeks of treatment at a dose of 0 mg/kg/day
Type: functional
Conditions: not given
Outline: as §5

| SMILES | Activity |
| --- | --- |
| CC(C)(CO)CCCCC(=O)CCCCC(C)(C)CO | 30 mg/dL |

Test system: Rattus norvegicus
Experiment: Amount of non-HDL-cholesterol in obese Zucker rats after 2 weeks of treatment at a dose of 30 mg/kg/day
Type: functional
Conditions: not given
Outline: as §1

| SMILES | Activity |
| --- | --- |
| CC(C)(CO)CCCCC(=O)CCCCC(C)(C)CO | 38 mg/dL |

Test system: Rattus norvegicus
Experiment: Percent increase in HDL-cholesterol in obese Zucker rats after 1 week of treatment at a dose of 100 mg/kg/day
Type: functional
Conditions: not given
Outline: as §2

| SMILES | Activity |
| --- | --- |
| CC(C)(CO)CCCCC(=O)CCCCC(C)(C)CO | 73% |

Test system: Rattus norvegicus
Experiment: Percent increase in HDL-cholesterol in obese Zucker rats after 1 week of treatment at a dose of 30 mg/kg/day
Type: functional
Conditions: not given
Outline: as §2

| SMILES | Activity |
| --- | --- |
| CC(C)(CO)CCCCC(=O)CCCCC(C)(C)CO | 40% |

Test system: Rattus norvegicus
Experiment: Amount of nonesterified fatty acids in obese Zucker rats after 1 week of treatment at a dose of 100 mg/kg/day
Type: functional
Conditions: not given
Outline: as §4

| SMILES | Activity |
| --- | --- |
| CC(C)(CO)CCCCC(=O)CCCCC(C)(C)CO | 0.98 mg/dL |

Test system: Rattus norvegicus
Experiment: Amount of nonesterified fatty acids in obese Zucker rats after 2 weeks of treatment at a dose of 10 mg/kg/day
Type: functional
Conditions: not given
Outline: as §4

| SMILES | Activity |
| --- | --- |
| CC(C)(CO)CCCCC(=O)CCCCC(C)(C)CO | 1 mg/dL |

Test system: Rattus norvegicus
Experiment: Amount of HDL-cholesterol in obese Zucker rats at pre-treatment at a dose of 30 mg/kg/day
Type: functional
Conditions: not given
Outline: as §5

| SMILES | Activity |
| --- | --- |
| CC(C)(CO)CCCCC(=O)CCCCC(C)(C)CO | 43 mg/dL |

Test system: Rattus norvegicus
Experiment: Amount of glucose in obese Zucker rats after 1 week of treatment at a dose of 3 mg/kg/day
Type: functional
Conditions: not given
Outline: (§6)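 Female Zucker fatty rats [Crl:(Zuc)-faBR], 10–12 weeks old (400–500 g), gavaged daily with vehicle (20% EtOH/80% PEG-200, 0.25% of body weight) or compound. After a 6-h fast, blood glucose was read by glucometer from tail-prick blood of unanesthetized rats before dosing and after 1 and 2 weeks. Values are mean ± SEM.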

| SMILES | Activity |
| --- | --- |
| CC(C)(CO)CCCCC(=O)CCCCC(C)(C)CO | 106 mg/dL |

Test system: Rattus norvegicus
Experiment: Amount of insulin in obese Zucker rats after 1 week of treatment at a dose of 3 mg/kg/day
Type: functional
Conditions: not given
Outline: as §3

| SMILES | Activity |
| --- | --- |
| CC(C)(CO)CCCCC(=O)CCCCC(C)(C)CO | 7.5 ng/mL |

Test system: Rattus norvegicus
Experiment: Amount of triglycerides in obese Zucker rats at pre-treatment at a dose of 10 mg/kg/day
Type: functional
Conditions: not given
Outline: as §4

| SMILES | Activity |
| --- | --- |
| CC(C)(CO)CCCCC(=O)CCCCC(C)(C)CO | 777 mg/dL |

Test system: Rattus norvegicus
Experiment: Amount of triglycerides in obese Zucker rats at pre-treatment at a dose of 30 mg/kg/day
Type: functional
Conditions: not given
Outline: as §4

| SMILES | Activity |
| --- | --- |
| CC(C)(CO)CCCCC(=O)CCCCC(C)(C)CO | 998 mg/dL |

Test system: Rattus norvegicus
Experiment: Amount of insulin in obese Zucker rats after 1 week of treatment at a dose of 10 mg/kg/day
Type: functional
Conditions: not given
Outline: as §3

| SMILES | Activity |
| --- | --- |
| CC(C)(CO)CCCCC(=O)CCCCC(C)(C)CO | 7.5 ng/mL |

Test system: Rattus norvegicus
Experiment: Amount of glucose in obese Zucker rats at pre-treatment at a dose of 0 mg/kg/day
Type: functional
Conditions: not given
Outline: as §6

| SMILES | Activity |
| --- | --- |
| CC(C)(CO)CCCCC(=O)CCCCC(C)(C)CO | 125 mg/dL |

Test system: Rattus norvegicus
Experiment: Amount of glucose in obese Zucker rats at pre-treatment at a dose of 100 mg/kg/day
Type: functional
Conditions: not given
Outline: as §6

| SMILES | Activity |
| --- | --- |
| CC(C)(CO)CCCCC(=O)CCCCC(C)(C)CO | 114 mg/dL |

Test system: Rattus norvegicus
Experiment: Amount of insulin in obese Zucker rats after 2 weeks of treatment at a dose of 3 mg/kg/day
Type: functional
Conditions: not given
Outline: as §3

| SMILES | Activity |
| --- | --- |
| CC(C)(CO)CCCCC(=O)CCCCC(C)(C)CO | 7.8 ng/mL |

Test system: Rattus norvegicus
Experiment: Amount of non-HDL-cholesterol in obese Zucker rats after 2 weeks of treatment at a dose of 100 mg/kg/day
Type: functional
Conditions: not given
Outline: as §5

| SMILES | Activity |
| --- | --- |
| CC(C)(CO)CCCCC(=O)CCCCC(C)(C)CO | 32 mg/dL |
